Measurements published in ChEMBL document CHEMBL4513216, “Probing the Open Global Health Chemical Diversity Library for Multistage-Active Starting Points for Next-Generation Antimalarials” (ACS Infect Dis, 2020).

assay: Toxicity liver stage against HepG2, at 10uM; type: cell-based; parameters: test concentration 10 uM, cell line HepG2-A16-CD81EGFP; conditions: human, HepG2-A16-CD81EGFP cells; read-out: INHIBITION
How it was run: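 Uninfected HepG2-A16-CD81EGFP cells, 3 × 10^3 per well, 1536-well, plated on prespotted compound at 10 μM final, parasite-free screening media added to match infected plates; puromycin 10 μM positive, DMSO 0.5% negative; run in parallel with 48 h PbLuc assay at 37 °C, 5% CO2; viability by CellTiter-Glo luminescence, normalized to controls.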

In order of falling cytotoxicity at 10 µM:
1. NC(=O)C1CCCN1Cc1cccc(NC(=O)c2ccc(Cl)cc2F)c1 (stereo unspecified)  18.6%
2. CC(C)(C)c1nnc(CN(Cc2cccs2)CC2CCCO2)o1 (stereo unspecified)  15.8%
3. CC(C(=O)O)N1CCc2onc(-c3ccc(F)c(F)c3)c2C1 (stereo unspecified)  14.9%
4. COc1ccc(CNC(C)c2cccc(Cl)c2)c(OC)c1OC (stereo unspecified)  14%
5. CCOCC1CN(CC2CCC2)Cc2nnn(CC3CC3)c21 (stereo unspecified)  12.7%
6. Cc1nn(C)c2c(N3CCN(C(=O)C4CCCCC4)CC3)ncnc12  12.3%
7. CN1CCCC(NC(=O)c2ccc(C(=O)c3cc[nH]c3)cc2)C1 (stereo unspecified)  11.9%
8. CCN(C)C(=O)c1cccc(C(=O)N(C)Cc2cccc(O)c2)c1  11.7%
9. CC(C)N1[C@H](CN(C)C)C[C@@H]2CN(c3ncc(F)cn3)CC[C@@H]21  11.7%
10. Cc1noc([C@]23COC[C@H]2CN(S(=O)(=O)N(C)C)C3)n1  10.9%
11. COc1ccc(CN2CCOC3(CCCN(c4cnccn4)C3)C2)cc1 (stereo unspecified)  10.5%
12. CNc1oc(-c2ccc(OC)c(S(=O)(=O)N3CCCCC3)c2)nc1C#N  10.4%
13. O=C1NC(c2ccccc2)=N[C@@]12CC[C@@H]1CN(CC3CC3)C[C@@H]12  9.79%
14. COCCc1noc(CN(C)c2nccc(C)n2)n1  9.34%
15. Cc1noc(C)c1C(=O)NCc1cc[nH]n1  9.31%
16. Cc1noc(C2CCC3(CCN(C(=O)c4cnn(C)c4)CC3)O2)n1 (stereo unspecified)  8.77%
17. O=S(=O)(C1CC1)N1CC[C@]2(C[C@H](OCC3CCOCC3)CO2)C1  8.64%
18. Cc1nc(C2CCCN2CC(=O)NCCc2ccc(Cl)cc2)no1 (stereo unspecified)  8.52%
19. Cc1cc(C(=O)Nc2ccc3c(c2)N(C)CCN(C)C3)on1  7.34%
20. CCc1ccc(CN2CCC3(CCCN(C(=O)N(C)C)C3)C2)o1 (stereo unspecified)  7.07%
21. N[C@H]1CN(S(=O)(=O)N2CCCC2)C[C@@H]1c1ccccc1  6.86%
22. Cc1nc(C(=O)N2CCC(Nc3cccnn3)CC2)cs1  6.74%
23. Cc1cc(C)n(CCNc2ncnc3c2NC(=O)CN3)n1  6.61%
24. O=C(NC1CC1)[C@H]1C[C@@H]2CCN(CCc3ccccc3)C[C@H]2O1  6.46%
25. CCCc1nnc(N2CCN(c3ccccc3F)CC2)o1  5.85%
26. Cc1cc(C)n(CC(=O)N2CCCCC2CCN2CCCC2=O)c(=O)n1 (stereo unspecified)  5.09%
27. O=C(CCN1CCOC(Cn2cccn2)C1)NC1CCCC1 (stereo unspecified)  4.98%
28. COc1c(CNCCc2c[nH]c3cc(F)ccc23)c(C(C)C)nn1C  4.64%
29. Cc1cc(C(=O)NS(=O)(=O)Cc2ccon2)c(C)o1  4.42%
30. CCN(C)Cc1cnc(S(=O)(=O)CC)n1CCOC  4.38%
31. Oc1ccc(N(CCc2ccccc2)CCn2cncn2)cc1  4.21%
32. CC(C)N(Cc1ccc(C#N)cc1)C(=O)Nc1ccncc1  3.9%
33. c1cc(CNCc2ccnc(N3CCCC3)c2)c2c(c1)OCCO2  3.64%
34. CC(C)=CCN1C[C@@H]2CC[C@H]1CN(S(=O)(=O)c1cccnc1)C2  3.26%
35. CC(C)(C)C(=O)N1CCC(n2cc(C3(O)CCCC3)nn2)CC1  3.15%
36. CN(Cc1cccnc1)CC1(O)CCCN(CC(C)(C)C)C1=O (stereo unspecified)  3.09%
37. N#Cc1cccc(OCCN2CCCC2C(=O)Nc2nccs2)c1 (stereo unspecified)  2.94%
38. COCc1cccc(NC(C(N)=O)c2ccc(Br)cc2)c1 (stereo unspecified)  2.94%
39. COc1ccc(Oc2ncccc2NC(=O)N2CCOC(C)C2)cc1 (stereo unspecified)  2.65%
40. COc1ccc2c(c1)NC(=O)C2OC(=O)CC(C)(C)C (stereo unspecified)  2.41%
41. CC(NC(=O)C1CCN(C(=O)C2CC2)CC1)c1nncn1C(C)C (stereo unspecified)  1.33%
42. COCc1nnc(C(=O)N2CCCC(O)C2)o1 (stereo unspecified)  1.31%
43. c1cncc(COCC2CC[C@H]3[C@H]2OCCN3Cc2ccoc2)c1 (stereo partly specified)  1.2%
44. CCn1nccc1CN(C)C(=O)Cn1nc(C)c(C)c1C  0.66%
45. CCc1cc(CN(C)C(=O)CN2CC3(CCNCC3)OC2=O)on1  0.394%
46. Cc1cc(CN2CCN(C(=O)NCc3c(C)noc3C)CC2)on1  0.386%
47. Cc1ncoc1C(=O)N1C[C@H]2CCC[C@@]2(COCC2CCOCC2)C1  0.23%
48. Cc1cccc(N2CCOCC3(C2)CN(c2cnn(C)c2)C(=O)CO3)n1 (stereo unspecified)  -0.136%
49. CCS(=O)(=O)N1CCC2(CC(=O)N(c3cncnc3)C2)C1 (stereo unspecified)  -0.298%
50. O=C(NCCNC(=O)c1scnc1Cl)c1ccccc1Cl  -0.524%
51. O=C(NCc1csc2ccc(Cl)cc12)c1cc2n(n1)CCNC2  -0.699%
52. Cc1ccc(C(=O)NS(=O)(=O)c2ccccc2Br)c(=O)[nH]1  -0.704%
53. O=C(NC[C@H]1Cn2c(-c3ccccc3)cnc2CO1)C1CCOCC1  -0.869%
54. Cc1nc(CN2CCCC(NCCOc3ccccc3C#N)C2)no1 (stereo unspecified)  -1.13%
55. CNCC1CCC(c2cc(CN(C)S(=O)(=O)N(C)C)n(C)n2)CC1 (stereo unspecified)  -1.33%
56. CCC1CN(C)c2ccccc2CN1C(=O)CCn1cncn1 (stereo unspecified)  -1.87%
57. O=C(c1cc(Cn2ccc3ccccc32)[nH]n1)N1CCC[C@H]1CO  -1.99%
58. O=C(C(CNCc1ccco1)c1ccccc1)N1CCOCC1 (stereo unspecified)  -2.1%
59. CCOc1cccc(NC(=O)c2cc(C)on2)n1  -2.14%
60. CCc1ccccc1CN1CC[C@@]2(O)CCN(S(=O)(=O)N(C)C)C[C@H]2C1  -2.19%
61. CN1CCCN(S(C)(=O)=O)c2cc(F)ccc21  -2.24%
62. O=C(Nc1nc2c(s1)CNCC2)NC1CCCC1  -2.37%
63. CCC(=O)NCC(=O)Nc1c(C)cnn1Cc1cc(F)ccc1F  -2.59%
64. CN(C)C(=O)N1CCCC(C(=O)N(C)Cc2cnc(N)nc2)C1 (stereo unspecified)  -2.81%
65. Cc1cc(C)n(CC2CN(CC(=O)Nc3ccncc3)CCO2)n1 (stereo unspecified)  -3.18%
66. Cc1cc(C)n(CC2CCCN2C(=O)c2ccc(C(N)=O)cn2)n1 (stereo unspecified)  -3.87%
67. CCc1c(C(=O)N2CCCN(C(C)=O)CC2)cnn1C(C)(C)C  -3.93%
68. CSCCC(=O)N1CCC(c2nccn2CCN(C)C)CC1  -4.17%
69. CNS(=O)(=O)Cc1ccc(CNc2cncc(-n3cccn3)n2)cc1  -4.66%
70. CCC(C)(C)NC(=O)C1CC(=O)N(CC2CC2)C1 (stereo unspecified)  -4.72%
71. Cc1nc(C)n(CC2CCCN2Cc2ccn(-c3ccccc3)n2)n1 (stereo unspecified)  -5.01%
72. CN(C)C(=O)CCS(=O)(=O)Cc1cc(Cl)c2c(c1)OCO2  -5.09%
73. COCCN(CCOC)C(=O)c1ccc(Cn2nc(C)cc2C)cc1  -5.15%
74. Cc1ccc(CN(C)Cc2nc3ccc(F)cc3[nH]2)cn1  -5.16%
75. Cn1ccnc1CC1CCCN(C(=O)NCCOc2cccnc2)C1 (stereo unspecified)  -5.19%
76. CN(Cc1ccsc1)C(=O)c1cccc(NS(C)(=O)=O)c1  -5.72%
77. F[C@@H]1CN(C2CCC2)C[C@@H]1OCc1nc2ncccc2[nH]1  -6.66%
78. CCCC1CN(CCOc2ccccc2)C(=O)c2cccnc2O1 (stereo unspecified)  -6.77%
79. CC(C)(C)c1nc(CN2CCOC(Cn3cncn3)C2)cs1 (stereo unspecified)  -7.2%
80. Cc1cnn(C2CCCN(C(=O)c3ccc(C(N)=O)cn3)C2)c1 (stereo unspecified)  -7.35%
81. Cc1ncsc1C(=O)NC1CCN(Cc2cccnc2)CC1  -7.49%
82. Cn1nc(C2CNCCO2)cc1CCOc1ccc(C(F)(F)F)cc1 (stereo unspecified)  -7.54%
83. CC(NC(=O)NCCCN(C)C)c1ccc2c(c1)CCC(=O)N2 (stereo unspecified)  -8.03%
84. Cc1noc(C)c1CS(=O)(=O)CC(=O)N(C)Cc1cccc(F)c1  -8.1%
85. CC1CCN(c2cc(NC(=O)C3CC3)ncn2)CC1  -8.67%
86. CC(C)(C)NC(=O)NC(=O)CN1C=Nc2ccccc2S1(=O)=O  -8.68%
87. CN(Cc1cccc(C#N)c1)Cc1nc2c(cnn2C)c(=O)[nH]1  -8.7%
88. CC1Cc2ccccc2N1C(=O)Cn1nc(-c2cccs2)ccc1=O (stereo unspecified)  -9.08%
89. COc1ccc2cc(C(=O)N3CCCC(n4ccnc4C)C3)[nH]c2c1 (stereo unspecified)  -9.74%
90. CCN1CCN(C2CCN(Cc3nc(C)c(C)o3)CC2)C1=O  -9.92%
91. CC(C)c1nccn1-c1cncc(C2CCCN(C3CCCCC3)C2)n1 (stereo unspecified)  -9.97%
92. CCC(O)CN1CCN(C(=O)Cc2cc(Cl)ccc2OC)CC1 (stereo unspecified)  -10.4%
93. COCCNC(=O)NCc1cc(-c2cccs2)n(C2CCCC2)n1  -10.5%
94. CCCn1ncc(C2CC(=O)NCc3nc4sc(C)cn4c32)c1C (stereo unspecified)  -10.8%
95. CC(C)CC(C#N)NC(=O)c1ccc(Oc2cccnc2)cc1 (stereo unspecified)  -11.4%
96. O=C(CCc1nc(Cl)n[nH]1)NC1CCCN(CC2CCCCC2)C1 (stereo unspecified)  -11.4%
97. CC(C)c1cc(NC(=O)CN2CCc3c(nc(C(C)C)n3C)C2)on1  -12.3%
98. Oc1ccc(N2CCN(Cc3ccc(F)cc3Br)CC2)cc1  -13.2%
99. Cc1ccc(CN2Cc3ccccc3OC3(CCC(CO)CC3)C2)o1 (stereo unspecified)  -13.7%
100. Cc1cc(CNC(=O)N(Cc2ccc(F)cc2F)C2CC2)no1  -18.5%
101. O=C(NCCc1coc(-c2ccccc2)n1)NC1CC1  -18.5%
102. O=C1NCC2(CCCN(Cc3ccccc3OCCO)C2)O1 (stereo unspecified)  -39.2%
103. Cc1nnc(NC(=O)N2CCCCC2CCO)s1 (stereo unspecified)  -43.2%
104. COc1ccc(C(=O)N2CC[C@@]3(O)CCCC[C@H]3C2)cc1OC  -43.4%
105. CC(C)c1sc(Cl)nc1C(=O)N1CCN(c2ccccn2)CC1  -43.8%
106. CN(C)C(CNC(=O)OCC(F)(F)F)c1ccsc1 (stereo unspecified)  -44.4%
107. Cc1c(C(C)NC(=O)Nc2ccc(F)cc2F)cnn1C (stereo unspecified)  -46.2%
108. CCN(Cc1cccs1)S(=O)(=O)N(C)C(C)C  -49%
109. CN(C)Cc1cc(-c2nccn2CCn2cccn2)ccc1O  -50.5%
110. Cc1ccnn1CCC(=O)N1CCOC(CCc2ccccc2)C1 (stereo unspecified)  -51.1%
111. O=C(c1ccc2c(c1)[nH]c(=O)n2C1CCCC1)N1CC(O)C1  -53.5%
